A selection: hits, their analogues and other compounds. The true share with any hit is near 4.1%.
Tb MetRS inh: Trypanosoma brucei MetRS inhibition | purified T. brucei MetRS, ATP depletion, Kinase-Glo luminescence | inhibition, % at 11.9 µM | actives 0.4% (n = 360,000) | AID 624268;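 active means inhibition above a per-plate cutoff of the control wells' mean inhibition plus 3 SD, cut at about 5.5% in these data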;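 further: 0% = DMSO wells median and 100% = median of wells with control inhibitor compound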
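Material – parasite MetRS enzyme · Medium – HEPES-MgCl2-KCl buffer plus DTT, spermine, BSA, pyrophosphatase · Reagent – ATP, methionine and E. coli bulk tRNA substrates · Times – 15 min enzyme-compound preincubation, 2 h reaction, 10 min detection, 25 °C · Measured by – luminescence of leftover ATP · Evaluation – percent inhibition relative to median high and low control wells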
Efflux pump mplx: antifungal efflux pump inhibition, Nile Red retention; S. cerevisiae Candida pump triplex; inhibition, % at 10 µM; actives 0.44% (n = 330,000);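 active means plate passing quality check with inhibition over a set limit, or well fluorescence over plate mean plus 4 SD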;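 further: Nile Red retained in pooled yeast measured as flow cytometry median fluorescence; 0% = buffer negative control and 100% = Enniatin B positive control; higher means more Nile Red kept so more efflux inhibition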
H9c2 TAG inh: inhibitors of triacylglycerol accumulation; AID 651582; actives 0.66% (n = 230,000); inhibition, % at 12.5 µM; H9c2 cells, Nile Red lipid (TAG) fluorescence; cells loaded with 200 µM oleic acid;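 active means pattern-corrected inhibition of lipid staining of at least 50% with the nuclear-stain viability signal not falling by more than 50%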;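 further: 0% = DMSO wells and 100% = triacsin C control wells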
AHR act: human AHR activation. P35869. AHR-responsive luciferase reporter cells, luminescence. activation, % at 5 µM. actives 2.5% (n = 320,000); in the data active means activation above about 47%;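 further: 0% = vehicle wells and 100% = reference agonist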
Target sequence (P35869 whole entry, looked up): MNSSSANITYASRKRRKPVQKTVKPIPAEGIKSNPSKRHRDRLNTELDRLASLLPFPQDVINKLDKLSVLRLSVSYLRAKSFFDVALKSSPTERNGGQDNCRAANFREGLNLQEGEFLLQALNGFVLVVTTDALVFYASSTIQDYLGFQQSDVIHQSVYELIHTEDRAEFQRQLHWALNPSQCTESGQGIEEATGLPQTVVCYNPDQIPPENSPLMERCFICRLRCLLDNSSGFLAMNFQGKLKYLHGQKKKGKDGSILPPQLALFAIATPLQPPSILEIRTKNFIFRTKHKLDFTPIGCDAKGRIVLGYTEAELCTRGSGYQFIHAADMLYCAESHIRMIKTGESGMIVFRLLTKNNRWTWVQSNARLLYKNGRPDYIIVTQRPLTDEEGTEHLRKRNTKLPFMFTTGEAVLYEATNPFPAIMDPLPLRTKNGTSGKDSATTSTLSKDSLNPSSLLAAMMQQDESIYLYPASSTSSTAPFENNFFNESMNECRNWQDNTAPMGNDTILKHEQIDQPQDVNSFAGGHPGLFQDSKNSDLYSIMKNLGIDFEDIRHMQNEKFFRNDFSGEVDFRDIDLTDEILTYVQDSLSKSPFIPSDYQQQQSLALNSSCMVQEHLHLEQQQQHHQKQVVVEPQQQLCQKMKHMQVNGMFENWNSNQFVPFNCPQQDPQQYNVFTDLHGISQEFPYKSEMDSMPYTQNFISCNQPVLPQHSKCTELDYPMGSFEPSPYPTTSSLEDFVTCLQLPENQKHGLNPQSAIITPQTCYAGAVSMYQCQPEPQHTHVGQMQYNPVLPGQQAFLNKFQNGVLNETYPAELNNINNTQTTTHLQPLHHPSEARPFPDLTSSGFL
SMARCA2 activ: activators of SMARCA2 function. MG213 cells, MMTV-luciferase reporter, dexamethasone, overnight. activation, % at 9.1 µM. actives 1% (n = 370,000). AID 652017; in the data active means activation above about 7.8%;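 further: 0% = vehicle wells and 100% = reference activator wells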
Numbers without * were called inactive; x = no result given.

SMILES	Tb MetRS inh	Efflux pump mplx	H9c2 TAG inh	AHR act	SMARCA2 activ
N#Cc1cccn1-c1nccc(-c2cccs2)n1	0.1	-0.1	x	65.1*	3.3
CC(=O)Nc1ccc(NC(=O)/C=C/c2ccc3c(c2)OCO3)cc1	0.2	0.0	-3.8	1.0	0.8
COc1ncc(-c2cc(C(C)=O)c3n(c2=O)CCC3)c(OC)n1	x	x	x	x	-0.7
O=C(Nc1ccc(Cl)cc1C(=O)Nc1ccc(Br)cn1)c1ccco1	-0.4	-0.5	x	61.3*	4.2
COCCCN1C(=O)[C@H](CC(=O)NCC23CC4CC(CC(C4)C2)C3)[C@]2(C(=O)OC)CCCCC=C12	x	x	x	x	-2.8
Cc1ccsc1/C=N/N=C/c1sccc1C	-0.6	-0.1	x	69.7*	6.2
Cc1cc(C)n(Cc2ccc(C(=O)Nc3cccc(Br)c3)o2)n1	-0.5	0.2	x	73.8*	-1.8
Cc1nn(CCC(=O)NNC(=O)Nc2ccccc2)c(C)c1[N+](=O)[O-]	x	x	x	x	-4.5
CC(/C=N/NC(=O)CSc1nnc(SCc2ccc(C)cc2)s1)=C\c1ccco1	x	x	x	x	-10.3
Cc1cc(C)cc(C(=O)OCCCN(C)C2CN(Cc3cn(Cc4ccccc4F)nn3)S(=O)(=O)C2)c1 (centres undefined)	x	x	x	x	-2.4
COc1ccc(C)cc1NC(=O)c1cccc(C(=O)Nc2cc(C)ccc2OC)c1	-1.2	-0.1	25.5	4.0	-2.2
COc1ccc(-c2nc3c4ccccc4ccn3c2CN2CCOCC2)cc1OC	-0.8	-0.1	21.2	58.4*	-1.2
CN(C)c1ccc(NC(=S)OC2CCC23CCC(c2ccccc2)CC3)cc1 (centres undefined)	x	x	x	x	-4.7
O=C(Cn1c(=S)[nH]c2ncccc2c1=O)NCCc1ccccc1	x	0.0	x	56.9*	-5.8
Cc1ccc(N/C=C(\C#N)c2ccc(OCCCF)cc2)cc1	0.3	0.4	-0.5	53.5*	0.4
Cc1ccc(S(=O)(=O)Nc2cc3c(C(=O)Nc4ccccc4)c(C)oc3c3ccccc23)cc1	0.2	0.1	x	63.8*	-0.8
COC(=O)C/C=C/[C@H](C)[C@@H](NC(=O)C(F)(F)F)c1ccccc1Br	x	x	x	x	-4.1
O=C(Nc1ccsc1C(=O)NC1CC1)c1ccccc1	-0.6	0.0	0.0	58.6*	-0.9
CCCOc1ccc(-c2cc(C(=O)NCC3CCCO3)c3ccccc3n2)cc1 (centres undefined)	-0.9	0.3	-28.6	51.1*	-4.8
Nc1nc(COc2ccccc2)cs1	-0.5	-0.1	x	3.6	7.9*
CC1(C)CC(=O)C=C(c2ccccc2-c2cccc(C(N)=O)c2)C1=O	x	x	x	x	1.9
CC1=CC2=NC(=O)/C(=C\c3cc(C)n(-c4ccccc4)c3C)C(=N)N2O1	0.2	-0.4	x	18.1	-2.5
Cc1cccc2sc(NC(=O)CCNS(=O)(=O)c3cccs3)nc12	-0.2	-0.1	64.9*	27.3	-3.8
COc1ccccc1Cc1c(-c2ccc(C)cc2)nc2ccc(C)cn12	x	x	x	x	6.7
Oc1ccc2ccccc2c1N=Nc1ccccn1	-2.1	0.0	-56.8	73.6*	-2.8
SMILES	Tb MetRS inh	Efflux pump mplx	H9c2 TAG inh	AHR act	SMARCA2 activ
Cc1ccc(SSc2cc(C)ccc2N)c(N)c1	-0.2	0.0	11.2	58.1*	3.0
Cc1cc(Br)cn2c(Cc3ccccc3C(F)(F)F)c(-c3ccco3)nc12	x	x	x	x	-0.2
CCCCCc1cc(=O)oc2c(C(CCN3CCCC3)c3ccc(N(C)C)cc3)c(OC)cc(OC)c12 (centres undefined)	-0.2	0.0	68.3*	0.3	0.6
CC(=O)Nc1ccc(NC(=O)C2(C)Cc3c(-c4cccc(C(N)=O)c4)ccnc3O2)cc1 (centres undefined)	-0.4	x	3.4	x	-1.6
COc1cc(CNc2nc(C)c([N+](=O)[O-])c(C)c2C#N)cc(OC)c1	-0.4	0.0	0.7	7.7	-1.5
CCn1c2ccccc2c2cc(NC(=O)CSc3nnc(-c4ccccc4)n3Cc3ccco3)ccc21	x	x	x	x	-2.7
COc1ccc(/C=C/c2nc(N)nc(-c3ccccc3O)n2)cc1	-0.3	-0.1	x	59.4*	0.4
Cc1nn(-c2ccccc2)c2nc(Cl)c(C(=O)O)cc12	-0.2	0.0	12.5	0.1	0.7
COc1cc(CCC(C)=O)ccc1OC(=O)c1c(-c2c(F)cccc2Cl)noc1C	x	x	x	x	-4.1
COc1ccc(/C(C)=C2\SC(=S)N(CCC(=O)O)C2=O)cc1	2.7	-0.1	x	-3.9	-6.1
CCCC1Cc2c(sc3nc(SC)nc(N)c23)CO1 (centres undefined)	0.1	-0.1	7.0	10.7	-3.2
COc1cc(C2C(C#N)=C(C)NC3=C2C(=O)c2ccccc23)cc(OC)c1OC (centres undefined)	-0.9	-0.1	x	112.7*	-0.6
O=c1[nH]c(CSc2nc3ccccc3s2)nc2cc(Cl)ccc12	x	0.3	x	53.3*	-2.2
CC(=O)c1c(C)[nH]c(C(=O)Nc2ccccn2)c1C	-0.5	0.3	16.5	71.0*	3.3
Clc1cccc(/C=N/Nc2nnc(Cl)c3ccccc23)c1	-0.5	-0.1	x	50.4*	-0.4
CCOc1ccc2ncc(S(=O)(=O)c3ccccc3)c(N3CCN(c4ccccc4)CC3)c2c1	0.1	0.0	14.9	3.0	-3.1
COc1cc(NC(=S)Nc2cccc(C)n2)cc(OC)c1OC	-0.3	-0.1	x	68.9*	-3.0
COC(=O)[C@]12C[C@H](CC(=O)NCc3cccc4ccccc34)C(=O)N(Cc3ccc(Cl)cc3Cl)C1=C[C@H](C(C)(C)C)O[C@@H]2C	x	x	x	x	-4.8
CC(=O)c1c(C)[nH]c(C(=O)CSc2nnc(-c3ccco3)n2Cc2ccccc2)c1C	-0.6	0.1	x	68.5*	-2.6
COC(=O)/C(=C\c1ccc(O)cc1)c1nc2ccccc2[nH]1	0.2	0.2	0.1	5.2	2.5
COc1ccc(Nc2nccc(-c3ccc([N+](=O)[O-])cc3)n2)cc1	-0.6	0.5	x	61.3*	-3.1
Cc1ccc(NC(=O)c2ccc(OC(=O)c3ccco3)cc2)cc1	-0.9	-0.1	x	3.8	0.3
Cc1cccc(Nc2nc(-c3sc(C)nc3C)cs2)c1	-0.7	0.0	x	70.0*	0.2
S=C1NCN(CC2CC2)CN1	x	x	x	x	-4.9
OC(c1ccccc1)c1ncc(-c2ccccc2Cl)[nH]1 (centres undefined)	-0.2	x	-13.0	x	7.9*
SMILES	Tb MetRS inh	Efflux pump mplx	H9c2 TAG inh	AHR act	SMARCA2 activ
CN1CCCN(S(=O)(=O)c2ccc3c(c2)n(C)c(=O)c(=O)n3C)CC1	x	x	x	x	-5.9
CC(=O)Nc1ccc(S(=O)(=O)N2CCN=C2SCc2ccc(C)cc2)cc1	1.1	-0.3	-1.9	3.2	1.8
COCCCNC(=O)C[C@H]1C[C@@]2(C(=O)OC)C(=C[C@H](C(C)(C)C)O[C@@H]2C)N(CCc2ccc(OC)c(OC)c2)C1=O	x	x	x	x	-2.6
COc1ccc(CC(=O)N/N=C/c2c(C)n(C)c3ccccc23)cc1OC	-0.9	-0.4	5.3	47.9*	-1.9
C(#Cc1c(-c2ccsc2)sc2ccccc12)c1ccsc1	-0.4	0.2	6.9	71.8*	1.4
C=CCNCCCCOc1ccc(Br)cc1C	4.3	0.2	x	0.4	0.3
FC(F)(F)c1cc(CCN2CCNC[C@@H]2CC2CCCCC2)cc(C(F)(F)F)c1	-0.2	0.4	137.5*	0.3	-0.6
CCCCc1ccc(NC(=O)C2CCCC2)cc1	-0.6	0.4	3.1	-3.5	7.8*
Cc1ccc2c(c1)C1CS(=O)(=O)N(Cc3ccccc3)CN1C2 (centres undefined)	x	x	x	x	-2.7
COc1ccc(C2Nc3ccc4ccccc4c3-c3c2c(=O)oc2ccccc32)cc1 (centres undefined)	-1.4	1.7*	x	7.5	-2.7
C[C@H]1CCC[C@@H](O)CC(=O)c2c(O)cc(O)cc2CC(=O)O1	x	x	x	x	-3.8

Bioassay records from PubChem BioAssay.
